# Experiments:
# [1] = Immunosuppressive activity in BALB/c mouse splenocytes assessed as inhibition of concanavalin A-induced cell proliferation at 100 uM after 48 hrs by MTT assay; assay type: functional; conditions: Splenocyte
# In short: (§1)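 Spleen cells (5 × 10⁵) from male BALB/c mice aged 6–8 weeks, erythrocytes lysed, stimulated with ConA 5 μg/mL in RPMI-1640/10% FBS. Compounds diluted from DMSO stock. ConA-stimulated cells used as control. Proliferation read by MTT added 4 h before end of culture, SDS/DMF lysis for 6 h, absorbance at 570 nm.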
# [2] = tested on: Splenocyte; assay: Immunosuppressive activity against concanavalin A-induced BALB/c mouse splenocytes assessed as inhibition of [3H]thymidine incorporation at 10 uM by liquid scintillation counting; assay type: functional
# [3] = Immunosuppressive activity in BALB/c mouse splenocytes assessed as inhibition of concanavalin A-induced cell proliferation at 10 uM after 48 hrs by MTT assay; assay type: functional; conditions: Splenocyte; in short: as §1
# [4] = Cytotoxicity against BALB/c mouse splenocytes at 100 uM after 48 hrs by MTT assay; assay type: cell-based, Splenocyte; conditions: read-out: INH
# In short: (§2)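 BALB/c spleen single-cell suspension, erythrocytes depleted with Tris-buffered NH4Cl (0.155 M NH4Cl, 16.5 mM Tris, pH 7.2). Cells cultured in RPMI-1640 with 10% FBS and compound diluted from DMSO stock (0.1% DMSO in control). Medium-alone cells served as control. MTT (5 mg/mL) added 4 h before end of culture, then SDS/DMF lysis buffer (pH 7.2) for 6 h. Absorbance read at 570 nm and growth inhibition % calculated.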
# [5] = tested on: Splenocyte; assay: Immunosuppressive activity against concanavalin A-induced BALB/c mouse splenocytes assessed as inhibition of [3H]thymidine incorporation at 30 uM by liquid scintillation counting; assay type: functional
# [6] = tested on: Splenocyte; assay: Immunosuppressive activity against concanavalin A-induced BALB/c mouse splenocytes assessed as inhibition of [3H]thymidine incorporation at 1 uM by liquid scintillation counting; assay type: functional
# [7] = tested on: T-cell; assay: Immunosuppressive activity against concanavalin A-induced BALB/c mouse splenocytes assessed as T-cells activation at 30 uM after 24 hrs by FACS assay; assay type: functional
# In short: (§3)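 Male BALB/c splenocytes (6–8 weeks), 5 × 10⁵, stimulated with ConA 5 μg/mL, with or without compound. After 24 h, cells washed twice in cold PBS and stained with CD25-FITC and CD4-APC for 30 min at 4 °C. Washed again and analysed by flow cytometry as the CD4+CD25+/CD4+ percentage.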
# [8] = Cytotoxicity against BALB/c mouse splenocytes at 10 uM after 48 hrs by MTT assay; assay type: cell-based, Splenocyte; conditions: read-out: INH; in short: as §2
# [9] = Cytotoxicity against BALB/c mouse splenocytes at 30 uM after 48 hrs by MTT assay; assay type: cell-based, Splenocyte; conditions: read-out: INH; in short: as §2
# [10] = Immunosuppressive activity in BALB/c mouse splenocytes assessed as inhibition of concanavalin A-induced cell proliferation at 30 uM after 48 hrs by MTT assay; assay type: functional; conditions: Splenocyte; in short: as §1
# [11] = tested on: T-cell; assay: Immunosuppressive activity against concanavalin A-induced BALB/c mouse splenocytes assessed as T-cells activation at 10 uM after 24 hrs by FACS assay; assay type: functional; in short: as §3
# [12] = tested on: T-cell; assay: Immunosuppressive activity against concanavalin A-induced BALB/c mouse splenocytes assessed as T-cells activation at 3 uM after 24 hrs by FACS assay; assay type: functional; in short: as §3
# [13] = tested on: T-cell; assay: Immunosuppressive activity against concanavalin A-induced BALB/c mouse splenocytes assessed as T-cells activation at 1 uM after 24 hrs by FACS assay; assay type: functional; in short: as §3
# [14] = Immunosuppressive activity in BALB/c mouse splenocytes assessed as inhibition of concanavalin A-induced cell proliferation at 1 uM after 48 hrs by MTT assay; assay type: functional; conditions: Splenocyte; in short: as §1
Compound,inhibition at 100 µM [1] [%],inhibition at 10 µM [2] [%],inhibition at 10 µM [3] [%],"cytotoxicity at 48 h, 100 µM [4] [%]",inhibition at 30 µM [5] [%],inhibition at 1 µM [6] [%],Activity [7] [%],"cytotoxicity at 48 h, 10 µM [8] [%]","cytotoxicity at 48 h, 30 µM [9] [%]",inhibition at 30 µM [10] [%],Activity [11] [%],Activity [12] [%],Activity [13] [%],inhibition at 1 µM [14] [%]
COc1cc(OC)c2c(OS(=O)(=O)c3ccc(C)cc3)ccnc2c1,94.2,87.7,82.3,13.2,98.9,12.9,13.7,6.2,5.4,94.7,68.39,81.66,85.74,–
C/C=C/C[C@@H](C)[C@@H](O)[C@H]1C(=O)N[C@@H](CC)C(=O)N(C)CC(=O)N(C)[C@@H](CC(C)C)C(=O)N[C@@H](C(C)C)C(=O)N(C)[C@@H](CC(C)C)C(=O)N[C@@H](C)C(=O)N[C@H](C)C(=O)N(C)[C@@H](CC(C)C)C(=O)N(C)[C@@H](CC(C)C)C(=O)N(C)[C@@H](C(C)C)C(=O)N1C [CYCLOSPORINE],–,–,–,–,–,–,–,–,–,–,–,–,35.14,86.4
COc1cc(OC)c2c(OC(=O)c3c(Cl)cccc3Cl)ccnc2c1,94.3,97.8,94,83.4,99.2,34.7,19.41,10.9,52.7,94.6,59.64,88.8,92.96,–
COc1cc(OC)c2c(OC(=O)c3ccccc3[N+](=O)[O-])ccnc2c1,90.5,21.1,38.6,33.4,64.6,10.2,86.19,10.7,32,75.2,92.75,94.01,94.79,–
COc1cc(OC)c2c(OC(=O)c3ccccc3I)ccnc2c1,93,47.5,63,54.7,87.1,8.2,83.23,14.3,26.5,90.6,90.04,91.87,93.1,–
COc1cc(OC)c2c(OC(=O)c3ccccc3Cl)ccnc2c1,89.8,37.9,46.1,39.8,52,4.3,90.86,2.9,6.6,73.7,93.1,92.8,95.63,–
COc1cc(OC)c2c(OC(=O)c3ccccc3C)ccnc2c1,92.2,55.4,70.3,64,94.6,2.2,75.65,9.4,53.9,91.4,85.45,92.54,93.81,–
